Reference: ChEMBL document CHEMBL4152269, “New N-phenylpyrrolamide DNA gyrase B inhibitors: Optimization of efficacy and antibacterial activity” (Eur J Med Chem, 2018)
Values after ≈ are worked out from the molar mass of the structure shown. Active and inactive are the calls of the source. The rule behind the calls is not given here.

Legend:
Enterococcus faecalis [1] = experiment: Antibacterial activity against Enterococcus faecalis; type: functional, organism-based
[2] = Inhibition of Escherichia coli C-terminal His6-tagged topoisomerase-4 expressed in Escherichia coli BL21(DE3) preincubated for 10 mins followed by ATP addition measured after 30 mins by purine nucleoside phosphorylase enzyme coupled spectrophotometric method
Escherichia coli [3] = experiment: Growth inhibition of Escherichia coli ATCC 25922 at 50 uM after 24 hrs by broth microdilution method relative to control; type: functional; settings: ATCC 25922, 24 h, read-out: GI
Staphylococcus aureus [4] = experiment: (§1) Inhibition of Staphylococcus aureus topoisomerase-4 assessed as residual activity at 1 uM preincubated for 10 mins followed by ATP addition measured after 30 mins by purine nucleoside phosphorylase enzyme coupled spectrophotometric method relative to control
Escherichia coli [5] = experiment: Growth inhibition of lpxC deficient Escherichia coli JD17464 at 50 uM after 24 hrs by broth microdilution method relative to control; type: functional; settings: JD17464, 24 h, read-out: GI
Escherichia coli [6] = experiment: as §1, with “Escherichia coli C-terminal His6-tagged” for “Staphylococcus aureus”, “topoisomerase-4 expressed in Escherichia coli BL21(DE3)” for “topoisomerase-4”
Pseudomonas aeruginosa = experiment: Growth inhibition of Pseudomonas aeruginosa ATCC 27853 at 50 uM after 24 hrs by broth microdilution method relative to control; type: functional; settings: ATCC 27853, 24 h, read-out: GI
Escherichia coli [7] = experiment: Growth inhibition of tolC deficient Escherichia coli JW5503 at 50 uM after 24 hrs by broth microdilution method relative to control; type: functional; settings: JW5503, 24 h, read-out: GI
Staphylococcus aureus [8] = experiment: Growth inhibition of Staphylococcus aureus ATCC 25923 at 50 uM after 24 hrs by broth microdilution method relative to control; type: functional; settings: ATCC 25923, 24 h, read-out: GI
DNA gyrase subunit B [9] = target: DNA gyrase subunit B (Escherichia coli, UniProt P0AES6); experiment: Inhibition of Escherichia coli DNA gyrase by supercoiling assay
[10] = target: DNA gyrase subunit B (Staphylococcus aureus) (UniProt P0A0K8); experiment: Inhibition of Staphylococcus aureus DNA gyrase B assessed as residual activity at 1 uM preincubated for 10 mins followed by ATP addition measured after 30 mins by purine nucleoside phosphorylase enzyme coupled spectrophotometric method relative to control
DNA gyrase subunit B (Staphylococcus aureus), sequence (P0A0K8 2-644 limits assumed): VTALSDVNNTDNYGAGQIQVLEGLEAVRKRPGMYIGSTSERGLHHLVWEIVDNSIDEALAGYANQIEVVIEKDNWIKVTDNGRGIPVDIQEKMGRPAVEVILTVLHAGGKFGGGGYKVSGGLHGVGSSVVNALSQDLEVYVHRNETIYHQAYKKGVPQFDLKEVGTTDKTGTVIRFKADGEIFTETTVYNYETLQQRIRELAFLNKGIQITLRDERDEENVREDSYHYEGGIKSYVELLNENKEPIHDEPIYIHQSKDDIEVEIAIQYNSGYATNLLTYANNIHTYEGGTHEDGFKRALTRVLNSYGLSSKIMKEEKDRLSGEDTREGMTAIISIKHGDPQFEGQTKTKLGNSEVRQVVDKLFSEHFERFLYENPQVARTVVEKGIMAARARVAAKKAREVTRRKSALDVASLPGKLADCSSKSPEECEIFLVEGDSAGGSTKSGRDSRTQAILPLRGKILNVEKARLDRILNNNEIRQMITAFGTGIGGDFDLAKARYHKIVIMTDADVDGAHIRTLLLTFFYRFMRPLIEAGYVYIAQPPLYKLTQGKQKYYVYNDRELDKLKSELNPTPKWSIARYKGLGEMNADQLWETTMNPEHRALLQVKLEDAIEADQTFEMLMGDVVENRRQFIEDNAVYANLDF

Enterococcus faecalis [11] = experiment: Growth inhibition of Enterococcus faecalis ATCC 29212 at 50 uM after 24 hrs by broth microdilution method relative to control; type: functional; settings: ATCC 29212, 24 h, read-out: GI
Escherichia coli [12] = experiment: Antibacterial activity against Escherichia coli MG1655 up to 50 uM after 18 hrs by broth microdilution method; type: functional, organism-based; settings: K-12 substr. MG1655
Method in brief: (§2)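 Broth microdilution per EUCAST/ISO 20776-1:2006: 12-step serial dilutions of compound in cation-adjusted Mueller-Hinton II broth, about 5 × 10^4 bacteria per well, 37 °C with shaking at 300 rpm, OD600 read after 18 h. MIC is the lowest concentration with background-normalized OD600 below 0.05, i.e. no visible growth; 3 replicates. Top concentration 50 μM.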

Escherichia coli [13] = experiment: Antibacterial activity against Escherichia coli BW25113 up to 50 uM after 18 hrs by broth microdilution method; type: functional, organism-based; method in brief: as §2
Escherichia coli [14] = experiment: Antibacterial activity against surA deficient Escherichia coli BW25113 after 18 hrs in presence of efflux pump inhibitor PAbetaN by broth microdilution method; type: functional; settings: BW25113, 18 h
Method in brief: (§3)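 Efflux pump inhibitor PAβN was added to EUCAST/ISO 20776-1 broth microdilution using 12-step serial dilutions in cation-adjusted Mueller-Hinton II broth. About 5 × 10^4 bacteria were inoculated per well and incubated at 37 °C, shaken at 300 rpm, for 18 h, then read at OD600. MIC is the lowest concentration with background-normalized OD600 below 0.05, from 3 replicates.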

Escherichia coli [15] = experiment: Antibacterial activity against mrcB deficient Escherichia coli BW25113 up to 50 uM after 18 hrs by broth microdilution method; type: functional, organism-based
Method in brief: as §3, with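 “EUCAST/ISO” for “Efflux pump inhibitor PAβN was added to EUCAST/ISO”, “18 h. Growth was” for “18 h, then”, “read as” for “read at”, “concentration giving” for “concentration with”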

Escherichia coli [16] = experiment: Antibacterial activity against Escherichia coli BW25113 up to 20 uM after 18 hrs in presence of efflux pump inhibitor PAbetaN by broth microdilution method; type: functional, organism-based
Escherichia coli [17] = experiment: Antibacterial activity against surA deficient Escherichia coli BW25113 up to 50 uM after 18 hrs by broth microdilution method; type: functional, organism-based; method in brief: as §2
Escherichia coli [18] = experiment: Antibacterial activity against acrB deficient Escherichia coli BW25113 up to 50 uM after 18 hrs by broth microdilution method; type: functional, organism-based; method in brief: as §2
Enterococcus faecalis [19] = experiment: Antibacterial activity against Enterococcus faecalis ATCC 29212 after 18 hrs by broth microdilution method; type: functional; settings: ATCC 29212, 18 h
Staphylococcus aureus [20] = experiment: Antibacterial activity against Staphylococcus aureus ATCC 29213 after 18 hrs by broth microdilution method; type: functional; settings: ATCC 29213, 18 h
Method in brief: as §3, with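 “EUCAST/ISO” for “Efflux pump inhibitor PAβN was added to EUCAST/ISO”, “18 h. Growth was” for “18 h, then”, “read as” for “read at”, “concentration giving” for “concentration with”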

Escherichia coli [21] = experiment: Antibacterial activity against tolC deficient Escherichia coli BW25113 up to 50 uM after 18 hrs by broth microdilution method; type: functional, organism-based; method in brief: as §2
Escherichia coli [22] = experiment: Antibacterial activity against Escherichia coli ATCC 25922 after 18 hrs in presence of efflux pump inhibitor PAbetaN by broth microdilution method; type: functional; settings: ATCC 25922, 18 h; method in brief: as §3
Escherichia coli [23] = experiment: Antibacterial activity against dapF deficient Escherichia coli BW25113 up to 20 uM after 18 hrs in presence of efflux pump inhibitor PAbetaN by broth microdilution method; type: functional, organism-based
Method in brief: (§4)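 Same EUCAST broth microdilution in cation-adjusted Mueller-Hinton II broth, 12-step compound dilutions, about 5 × 10^4 bacteria per well, 37 °C, 300 rpm, OD600 at 18 h. Parental and mutant strains were co-treated with the efflux pump inhibitor PAβN. MIC taken as normalized OD600 below 0.05; 3 replicates.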

[24] = Cytotoxicity against human HepG2 cells assessed as cell proliferation at 50 uM after 72 hrs by MTS assay relative to control; type: cell-based; settings: read-out: Activity
Method in brief: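 MTS assay in HepG2 grown in Eagle's MEM with 2 mM L-glutamine, penicillin/streptomycin and 10% FBS, at 37 °C under 5% CO2. Cells seeded at 2000 per well and attached for 24 h. Compound added at 50 μM (0.5% DMSO final) for 72 h, then reagent for 3 h and A490 read. […] Triplicate wells, two repeats, Welch's t-test.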

Escherichia coli [25] = experiment: Antibacterial activity against mrcB deficient Escherichia coli BW25113 up to 20 uM after 18 hrs in presence of efflux pump inhibitor PAbetaN by broth microdilution method; type: functional, organism-based; method in brief: as §4
[26] = Inhibition of Staphylococcus aureus topoisomerase-4 assessed as residual activity preincubated for 10 mins followed by ATP addition measured after 30 mins by purine nucleoside phosphorylase enzyme coupled spectrophotometric method
Escherichia coli [27] = experiment: Antibacterial activity against Escherichia coli MG1655 harboring NOG R136C mutant up to 50 uM after 18 hrs in presence of efflux pump inhibitor PAbetaN by broth microdilution method; type: functional, organism-based; settings: K-12 substr. MG1655
Staphylococcus aureus [28] = experiment: Antibacterial activity against methicillin-resistant Staphylococcus aureus ATCC 43300 after 18 hrs by broth microdilution method; type: functional; settings: ATCC 43300, 18 h
HUVEC = experiment: Cytotoxicity against HUVEC assessed as reduction in cell proliferation after 72 hrs by MTS assay; type: cell-based; settings: Homo sapiens
Method in brief: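 MTS assay in HUVEC grown in Eagle's MEM with 2 mM L-glutamine, penicillin/streptomycin and 10% FBS, at 37 °C under 5% CO2. Cells seeded at 2000 per well, attached for 24 h, then exposed to six compound concentrations (0.5% DMSO final) for 72 h. Reagent added for 3 h before reading A490. IC50 derived against DMSO-treated cells; triplicate wells, two repeats.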

Escherichia coli [29] = experiment: Antibacterial activity against dapF deficient Escherichia coli BW25113 up to 50 uM after 18 hrs by broth microdilution method; type: functional, organism-based; method in brief: as §2
Escherichia coli [30] = experiment: Antibacterial activity against Escherichia coli ATCC 25922 up to 50 uM after 18 hrs by broth microdilution method; type: functional, organism-based; method in brief: as §2
Escherichia coli [31] = experiment: Antibacterial activity against Escherichia coli MG1655 after 18 hrs in presence of efflux pump inhibitor PAbetaN by broth microdilution method; type: functional; settings: K-12 substr. MG1655, 18 h; method in brief: as §3
Escherichia coli [32] = experiment: microbe, parasite or virus in culture; settings: ATCC 25922, 18 h
DNA gyrase subunit B [33] = target: DNA gyrase subunit B (Staphylococcus aureus, UniProt P0A0K8); experiment: Inhibition of Staphylococcus aureus DNA gyrase B preincubated for 10 mins followed by ATP addition measured after 30 mins by purine nucleoside phosphorylase enzyme coupled spectrophotometric method
DNA gyrase subunit B (Staphylococcus aureus, UniProt P0A0K8), sequence (P0A0K8 whole entry): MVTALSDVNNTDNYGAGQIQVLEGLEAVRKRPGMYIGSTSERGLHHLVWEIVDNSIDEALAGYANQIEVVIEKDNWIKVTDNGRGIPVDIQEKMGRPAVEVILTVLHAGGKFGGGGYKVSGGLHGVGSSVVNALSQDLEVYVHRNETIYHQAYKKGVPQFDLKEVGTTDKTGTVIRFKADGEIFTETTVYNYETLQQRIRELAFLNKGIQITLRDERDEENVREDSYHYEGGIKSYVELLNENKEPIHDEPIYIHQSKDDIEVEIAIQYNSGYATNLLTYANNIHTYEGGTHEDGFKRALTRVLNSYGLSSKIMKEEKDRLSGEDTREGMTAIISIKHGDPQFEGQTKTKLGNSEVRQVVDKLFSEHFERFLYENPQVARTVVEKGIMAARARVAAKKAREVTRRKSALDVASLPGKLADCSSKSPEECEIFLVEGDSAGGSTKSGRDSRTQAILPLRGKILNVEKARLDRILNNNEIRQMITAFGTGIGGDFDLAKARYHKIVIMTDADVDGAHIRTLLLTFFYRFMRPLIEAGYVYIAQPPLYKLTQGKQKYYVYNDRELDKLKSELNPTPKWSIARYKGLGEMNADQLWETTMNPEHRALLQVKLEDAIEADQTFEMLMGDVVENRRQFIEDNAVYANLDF

Q: What does the source list for `Cc1[nH]c(C(=O)Nc2ccc(C(=O)NCC(=O)O)cc2OC(C)C)c(Cl)c1Cl`?
A: MIC (Enterococcus faecalis [1]): 50 µM (≈ 21.4 µg/mL); IC50 [2]: 11 µM

Q: With `NCCOc1cc(C(=O)N[C@@H](Cc2ccccc2)C(=O)O)ccc1NC(=O)c1cc(Br)c(Br)[nH]1` as the compound, how does the inhibition of growth at 50 µM (Escherichia coli [3]) read?
A: 5%

Q: What about the Activity (Staphylococcus aureus [4]) of the same compound?
A: 98%

Q: And the inhibition of growth at 50 µM (Escherichia coli [5])?
A: 9%

Q: What about the Activity (Escherichia coli [6]) of the same compound?
A: 96%

Q: What about the inhibition of growth at 50 µM (Pseudomonas aeruginosa) of the same compound?
A: 21%

Q: What about the inhibition of growth at 50 µM (Escherichia coli [7]) of the same compound?
A: -6%

Q: What about the inhibition of growth at 50 µM (Staphylococcus aureus [8]) of the same compound?
A: 20%

Q: And the IC50 (DNA gyrase subunit B [9])?
A: 370 nM

Q: What about the Activity [10] of the same compound?
A: 89%

Q: What about the inhibition of growth at 50 µM (Enterococcus faecalis [11]) of the same compound?
A: 34%

Q: With `Cc1[nH]c(C(=O)Nc2ccc(C(=O)N[C@@H](C)c3n[nH]c(=O)o3)cc2OC(C)C)c(Cl)c1Cl` as the compound, how does the inhibition of growth at 50 µM (Escherichia coli [3]) read?
A: 5%

Q: What about the inhibition of growth at 50 µM (Escherichia coli [5]) of the same compound?
A: 0%

Q: What about the Activity (Escherichia coli [12]) of the same compound?
A: inactive

Q: What about the Activity (Escherichia coli [13]) of the same compound?
A: inactive

Q: What about the MIC90 (Escherichia coli [14]) of the same compound?
A: 13.8 µM

Q: What about the Activity (Escherichia coli [15]) of the same compound?
A: inactive

Q: What about the Activity (Escherichia coli [16]) of the same compound?
A: inactive

Q: What about the Activity (Escherichia coli [17]) of the same compound?
A: inactive

Q: What about the Activity (Escherichia coli [18]) of the same compound?
A: inactive

Q: What about the MIC90 (Enterococcus faecalis [19]) of the same compound?
A: 1.56 µM (≈ 0.752 µg/mL)

Q: And the MIC90 (Staphylococcus aureus [20])?
A: 4.17 µM (≈ 2.01 µg/mL)

Q: And the Activity (Escherichia coli [21])?
A: inactive

Q: What about the inhibition of growth at 50 µM (Pseudomonas aeruginosa) of the same compound?
A: -1%

Q: And the inhibition of growth at 50 µM (Escherichia coli [7])?
A: 51%

Q: What about the MIC90 (Escherichia coli [22]) of the same compound?
A: 4.6 µM

Q: What about the Activity (Escherichia coli [23]) of the same compound?
A: inactive

Q: What about the viability at 72 h, 50 µM [24] of the same compound?
A: 85%

Q: What about the inhibition of growth at 50 µM (Staphylococcus aureus [8]) of the same compound?
A: 100%

Q: What about the Activity (Escherichia coli [25]) of the same compound?
A: inactive

Q: What about the IC50 [26] of the same compound?
A: 12 µM

Q: And the Activity (Escherichia coli [27])?
A: inactive

Q: What about the MIC90 (Staphylococcus aureus [28]) of the same compound?
A: 3.13 µM (≈ 1.51 µg/mL)

Q: What about the inhibition of growth at 50 µM (Enterococcus faecalis [11]) of the same compound?
A: 97%

Q: And the IC50 (HUVEC)?
A: 40.7 µM

Q: And the Activity (Escherichia coli [29])?
A: inactive

Q: What about the IC50 [2] of the same compound?
A: 11 µM

Q: And the Activity (Escherichia coli [30])?
A: inactive

Q: What about the MIC90 (Escherichia coli [31]) of the same compound?
A: 10.2 µM

Q: With `O=C(O)c1cn(C2CC2)c2cc(N3CCNCC3)c(F)cc2c1=O` [CIPROFLOXACIN] as the compound, how does the MIC90 (Escherichia coli [32]) read?
A: 0.05 µM (≈ 0.0166 µg/mL)

Q: Which results are given for `CC(C)Oc1cc(C(=O)N[C@@H](C)C(=O)O)ccc1NC(=O)c1cc(Br)c(Br)[nH]1`?
A: inhibition of growth at 50 µM (Escherichia coli [3]): 0%; Activity (Staphylococcus aureus [4]): 98%; inhibition of growth at 50 µM (Escherichia coli [5]): -15%; Activity (Escherichia coli [6]): 78%; inhibition of growth at 50 µM (Pseudomonas aeruginosa): 10%; inhibition of growth at 50 µM (Escherichia coli [7]): 6%; inhibition of growth at 50 µM (Staphylococcus aureus [8]): -18%; IC50 (DNA gyrase subunit B [33]): 5.9 µM; IC50 (DNA gyrase subunit B [9]): 370 nM; inhibition of growth at 50 µM (Enterococcus faecalis [11]): 70%
